We go through nine compounds from publication PMC2842983 (Journal of medicinal chemistry, 2010).

Assay [1] concerns the target T1, FGFR1 kinase (Homo sapiens, UniProt P11362). The experiment in a line: ALPHAScreen assay, inhibition of FGFR1 kinase. The assay is classed as biochemical. The conditions noted are these: na = not active in the assay. A general note: In Alpha technology, singlet oxygen from a donor bead excites a nearby acceptor bead.
In assay [2] the target is T1, FGFR1 kinase. The conditions noted are these: cited from earlier work; for IC50: read-out: IC50 for FGFR1 kinase activity.
Assay [3] concerns the target T2, EGFR (Homo sapiens, UniProt P00533). The conditions noted are these: cited from earlier work.
A further assay concerns insulin receptor (InsR). The conditions noted are these: cited from earlier work.
The subject of another assay is PDGFR. The conditions noted are these: cited from earlier work.
Assay [4] deals with Src, InsR, EGFR, PDGFR, and several other kinases. The conditions noted are these: cited from earlier work.
Assay [5] has as its target T2, EGFR. The assay can be described thus: ALPHAScreen kinase assay, EGFR. The assay is classed as biochemical. The method, boiled down:
(§1)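 Recombinant kinase was sourced commercially. In the AlphaScreen format, kinase, biotinylated peptide, ATP and test compound were combined across 10 wells, typically spanning 0.01 µM to 250 µM compound. Phosphorylation ran for 30 minutes and was stopped with EDTA. Phosphopeptide was detected with anti-phosphotyrosine acceptor beads and streptavidin donor beads, and IC50 was derived from the concentration series.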

The next assay deals with InsR (Homo sapiens, UniProt P06213). The assay can be described thus: ALPHAScreen kinase assay, InsR. The assay is classed as biochemical. The conditions noted are these: kinase from Millipore, na = not active. The procedure, abridged:
as §1

Each structure is given as a SMILES string. “Also recorded” adds a separate entry of the source.

T1 sequence (P11362 478-767 limits assumed): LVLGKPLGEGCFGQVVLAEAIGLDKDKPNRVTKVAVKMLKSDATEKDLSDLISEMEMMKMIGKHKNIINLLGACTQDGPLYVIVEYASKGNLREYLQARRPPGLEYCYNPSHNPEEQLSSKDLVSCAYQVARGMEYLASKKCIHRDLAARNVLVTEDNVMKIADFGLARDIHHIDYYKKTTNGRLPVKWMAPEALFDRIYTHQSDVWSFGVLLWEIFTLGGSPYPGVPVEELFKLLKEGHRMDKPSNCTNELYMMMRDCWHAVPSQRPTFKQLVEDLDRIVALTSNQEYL
T2 sequence (P00533 25-1210, species assumed): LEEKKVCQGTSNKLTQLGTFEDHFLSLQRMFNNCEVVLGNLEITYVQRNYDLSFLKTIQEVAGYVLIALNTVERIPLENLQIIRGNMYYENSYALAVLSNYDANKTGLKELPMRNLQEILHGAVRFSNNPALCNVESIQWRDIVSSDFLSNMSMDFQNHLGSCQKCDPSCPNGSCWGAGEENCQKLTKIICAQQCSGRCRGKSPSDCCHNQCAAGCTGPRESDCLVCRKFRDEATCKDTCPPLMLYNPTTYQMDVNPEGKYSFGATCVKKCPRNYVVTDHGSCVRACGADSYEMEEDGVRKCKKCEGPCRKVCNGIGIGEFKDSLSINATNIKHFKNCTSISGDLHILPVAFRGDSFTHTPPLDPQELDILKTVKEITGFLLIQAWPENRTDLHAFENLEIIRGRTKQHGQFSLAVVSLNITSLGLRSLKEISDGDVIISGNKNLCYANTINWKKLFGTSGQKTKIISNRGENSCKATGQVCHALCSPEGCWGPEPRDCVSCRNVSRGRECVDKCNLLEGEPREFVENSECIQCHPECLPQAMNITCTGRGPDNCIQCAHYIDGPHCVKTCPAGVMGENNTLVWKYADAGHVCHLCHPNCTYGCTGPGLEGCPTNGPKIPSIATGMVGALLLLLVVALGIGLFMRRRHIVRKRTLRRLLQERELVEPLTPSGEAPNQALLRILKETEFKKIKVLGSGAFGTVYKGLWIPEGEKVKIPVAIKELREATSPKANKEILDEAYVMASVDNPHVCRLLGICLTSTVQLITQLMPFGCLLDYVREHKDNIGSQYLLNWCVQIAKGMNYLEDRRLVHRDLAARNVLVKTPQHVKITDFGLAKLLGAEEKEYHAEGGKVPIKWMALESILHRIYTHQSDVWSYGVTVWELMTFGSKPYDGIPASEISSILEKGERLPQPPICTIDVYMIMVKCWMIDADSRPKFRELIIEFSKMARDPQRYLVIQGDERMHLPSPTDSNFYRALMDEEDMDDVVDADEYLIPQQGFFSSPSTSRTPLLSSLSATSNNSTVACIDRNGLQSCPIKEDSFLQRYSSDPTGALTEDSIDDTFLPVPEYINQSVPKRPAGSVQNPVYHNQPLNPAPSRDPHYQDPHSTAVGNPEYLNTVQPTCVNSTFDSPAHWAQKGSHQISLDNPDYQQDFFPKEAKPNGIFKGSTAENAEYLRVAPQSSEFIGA
InsR, sequence (P06213 28-1382, species assumed): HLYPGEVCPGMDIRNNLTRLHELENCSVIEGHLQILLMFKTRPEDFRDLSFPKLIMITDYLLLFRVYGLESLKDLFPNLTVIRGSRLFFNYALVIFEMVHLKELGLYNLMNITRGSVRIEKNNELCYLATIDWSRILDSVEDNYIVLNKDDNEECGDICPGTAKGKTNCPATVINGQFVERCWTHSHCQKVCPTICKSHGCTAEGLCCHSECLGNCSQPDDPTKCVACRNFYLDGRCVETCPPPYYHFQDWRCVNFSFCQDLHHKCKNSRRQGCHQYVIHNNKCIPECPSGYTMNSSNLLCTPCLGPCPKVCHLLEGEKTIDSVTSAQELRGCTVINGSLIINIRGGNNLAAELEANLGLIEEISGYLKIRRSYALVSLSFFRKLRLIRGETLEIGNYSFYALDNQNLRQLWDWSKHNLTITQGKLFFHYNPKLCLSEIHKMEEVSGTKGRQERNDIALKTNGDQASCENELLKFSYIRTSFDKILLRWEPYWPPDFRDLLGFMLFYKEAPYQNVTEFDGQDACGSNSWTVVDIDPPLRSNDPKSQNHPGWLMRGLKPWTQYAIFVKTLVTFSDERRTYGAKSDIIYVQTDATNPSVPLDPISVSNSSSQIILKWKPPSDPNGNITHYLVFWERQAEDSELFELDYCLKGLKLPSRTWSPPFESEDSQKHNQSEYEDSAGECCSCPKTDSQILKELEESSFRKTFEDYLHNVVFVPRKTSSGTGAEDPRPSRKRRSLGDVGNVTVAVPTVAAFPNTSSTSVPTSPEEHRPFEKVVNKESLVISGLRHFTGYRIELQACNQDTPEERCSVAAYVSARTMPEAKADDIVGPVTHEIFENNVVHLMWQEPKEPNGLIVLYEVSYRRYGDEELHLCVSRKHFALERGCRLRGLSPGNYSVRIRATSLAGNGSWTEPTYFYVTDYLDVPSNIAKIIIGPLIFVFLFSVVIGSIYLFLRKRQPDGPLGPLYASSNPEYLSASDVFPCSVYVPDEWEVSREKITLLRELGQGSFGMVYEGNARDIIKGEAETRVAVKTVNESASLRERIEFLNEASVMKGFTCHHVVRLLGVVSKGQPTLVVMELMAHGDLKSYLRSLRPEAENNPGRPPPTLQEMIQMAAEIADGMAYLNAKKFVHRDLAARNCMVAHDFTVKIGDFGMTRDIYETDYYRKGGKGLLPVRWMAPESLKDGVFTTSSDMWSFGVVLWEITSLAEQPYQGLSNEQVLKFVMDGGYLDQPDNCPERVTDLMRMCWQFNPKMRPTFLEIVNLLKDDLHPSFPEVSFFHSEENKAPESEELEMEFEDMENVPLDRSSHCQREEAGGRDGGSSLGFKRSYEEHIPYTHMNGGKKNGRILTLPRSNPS

With `COCc1cc(/C=C2\NC(=S)NC2=O)ccc1OCCCOc1cc(C)cc(C)c1` [compound 30], the “IC50 for inhibition of FGFR1 kinase” value against FGFR1 kinase [1] is “weak activity”.

As to `COc1ccc(-c2nc(=O)c3c4c(sc3[nH]2)CC(C)CC4)cc1OC` (centres unmarked) [compound 35], at FGFR1 kinase [1], the “IC50 for inhibition of FGFR1 kinase” value is reported as “do not inhibit”.

As a reminder, the IC50 is the point on the concentration scale where inhibition reaches its midpoint. With `O=CN1CCN(c2ccc(/C=C3\C(=O)Nc4ccccc43)cc2)CC1` [compound 1, SU4984], the IC50 on FGFR1 kinase [2] was 10 to 20 µM. Further, at EGFR [3], the “inhibition of EGFR kinase activity” value was “does not inhibit”. The “inhibition of InsR kinase activity” value with insulin receptor (InsR) was “inhibits”. The “inhibition of PDGFR kinase activity” value in the assay with PDGFR is “inhibits”.

For the compound `COc1cc(-c2nc(=O)c3c([nH]2)sc2cc(C(F)(F)F)ccc23)ccc1OCC(=O)O` [compound 39], the “IC50 for inhibition of FGFR1 kinase” value on FGFR1 kinase [1] is recorded as “eliminated activity”.

For the compound `CCN(CC)CCCCNc1ncc2cc(-c3cc(OC)cc(OC)c3)c(NC(=O)NC(C)(C)C)nc2n1` [compound 3, PD173074], the “potency of FGFR1 inhibition” value on FGFR1 kinase [2] is given as “nanomolar potency”. In assay [4], the “IC50 for other kinases relative to FGFR1” value was at least 1000 fold.

Take `CCOc1cc(/C=C2\NC(=S)NC2=O)ccc1OCCCOc1cc(C)cc(C)c1` [compound 29]: the “IC50 for inhibition of FGFR1 kinase” value at FGFR1 kinase [1] is recorded as “weak activity”.

Compound `COc1cc(-c2nc(=O)c3c([nH]2)sc2ccc(C)cc23)ccc1OCC(=O)O` [compound 40] returned a 50% inhibitory concentration (IC50) against EGFR [5] of 2 µM. The “IC50 InsR” value against InsR is reported as “does not inhibit; also recorded: no inhibition”.

For the compound `COc1cccc(-c2nc(=O)c3c4c(sc3[nH]2)CC(C)CC4)c1` (centres unmarked) [compound 36], on FGFR1 kinase [1], the “IC50 for inhibition of FGFR1 kinase” value is given as “do not inhibit”.

On to `Cc1c[nH]c(/C=C2\C(=O)Nc3ccccc32)c1CCC(=O)O` [compound 2, SU5402], for which the IC50 on FGFR1 kinase [2] was 10 to 20 µM. The “inhibition of EGFR kinase activity” value at EGFR [3] is “does not inhibit”. In addition, the “inhibition of InsR kinase activity” value in the assay on insulin receptor (InsR) is “does not inhibit”. Moreover, in the assay with PDGFR, the “inhibition of PDGFR kinase activity” value is “weak inhibitor”.
